Source: PubChem (several laboratories)
Arrestin-AP2 inh = inhibitors of beta-arrestin/AP2 binding, primary screen, biochemical, GPCR trafficking, flow cytometry; beta-arrestin 1 C-terminal peptide binding to AP2 beta2-adaptin appendage (human); FITC-arrestin peptide / GST-AP2 beads; AP2 beta2 appendage carries R879A mutation; inhibition, % at 10 µM; hit rate 0.31% among 340,000;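 active means inhibition above a set limit, near 3 SD of compounds lacking own fluorescence, cut at about 54% in these data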
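Measured by: flow cytometry, FL1 (488/535 nm); Material: AP2 appendage R879A on GSH beads; Evaluation: percent response; Timing: pre-incubation 12 min, peptide binding 1 h, room temperature; Also added: 50 nM FITC-arrestin peptide; Medium: PBS with 0.05% Tween 20 and 0.1% BSA.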
DYRK1A inh = rat Dyrk1A kinase inhibitors, primary screen, biochemical, single point, plate reader. inhibition, % at 12.5 µM. ADP-Glo luminescence, NFATc1 peptide. AID 504441, 2011. Dual specificity tyrosine-phosphorylation-regulated kinase 1A (Rattus norvegicus), Q63470. hit rate 0.43% among 310,000; in the data active means inhibition above about 50%
GSK3A inh = blockers of GSK3A enzyme activity – biochemical, luminescence, cell-free homogeneous, HTS, primary screen. Glycogen synthase kinase-3 alpha (Homo sapiens), P49840. GSK-3 alpha kinase, ADP-Glo luminescence, 60 min. inhibition, % at 10 µM. hit rate 0.1% among 320,000. AID 2650, 2010;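 active means more than half of replicates show inhibition above 20%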;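 further: GST-tagged GSK-3 alpha with peptide substrate and 25 µM ATP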
Target sequence (P49840 whole entry, looked up): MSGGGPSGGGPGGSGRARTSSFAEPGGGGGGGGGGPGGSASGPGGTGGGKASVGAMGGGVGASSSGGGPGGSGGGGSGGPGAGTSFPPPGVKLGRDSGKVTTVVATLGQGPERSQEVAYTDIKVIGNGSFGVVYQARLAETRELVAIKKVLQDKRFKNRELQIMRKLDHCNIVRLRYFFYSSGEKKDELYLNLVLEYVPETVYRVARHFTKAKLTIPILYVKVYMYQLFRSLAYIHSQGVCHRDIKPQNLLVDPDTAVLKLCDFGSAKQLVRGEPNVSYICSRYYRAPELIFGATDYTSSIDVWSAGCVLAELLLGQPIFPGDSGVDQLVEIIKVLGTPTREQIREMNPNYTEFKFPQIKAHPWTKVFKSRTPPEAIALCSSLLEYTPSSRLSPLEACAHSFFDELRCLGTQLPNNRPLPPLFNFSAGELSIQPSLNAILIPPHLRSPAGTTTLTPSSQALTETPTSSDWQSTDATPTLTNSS
Rin1 Abl inh = inhibitors of Rin1-Abl protein binding, primary screen, biochemical, TR-FRET; inhibition, % at 7.35 µM; hit rate 0.4% among 360,000; AID 588664, 2011; in the data active means inhibition above about 5%, passing the limit was not always enough
STK33 kinase inh = inhibitors of purified STK33 kinase, primary screen, biochemical, ADP-Glo luminescence, homogeneous, cell-free; hit rate 0.073% among 320,000; AID 2661, 2010; inhibition, % at 10 µM; MBP phosphorylation;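 active means inhibition at or above 25%, using the most active replicate where run in duplicate; inactive means inhibition below 25%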
GSK3beta inhib = human GSK3beta kinase inhibitors, primary screen, biochemical, cell-free homogeneous, HTS | hit rate 0.038% among 300,000 | Glycogen synthase kinase-3 beta (Homo sapiens), P49841 | GST-GSK3beta kinase, ADP-Glo luminescence, 60 min; stronger effect = lower value | activity score (negative = inhibition), % at 10 µM;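 active means more than half of replicate wells score below -50%, meaning over 50% inhibition versus plate controls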
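Assay system: GST-tagged human GSK3beta kinase, cell-free; Input: 1.6 ng GSK3beta; Medium: Tris/MgCl2 kinase buffer; Timing: 60 min enzyme reaction, room temperature; Signal: ADP-Glo luminescence quantifying ADP generated by kinase; Evaluation: score relative to plate controls; Benchmarks: DMSO neutral wells and GW8510 at 20 µM as positive.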
Rin1-Abl confirm = Rin1-Abl binding inhibitor retest, confirmation, biochemical, TR-FRET; hit rate 49% among 1,300; shares compounds with Rin1 Abl inh; inhibition, % at 7.35 µM; purified proteins
GFP quench = GFP fluorescence inhibitors and quenchers, artefact control for Rin1-Abl interaction inhibitor project, biochemical; inhibitors/quenchers counterscreen; shares compounds with Rin1 Abl inh; inhibition, % at 6.75 µM; AID 602125, 2011; hit rate 8.5% among 1,300;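 further: ABL1-eGFP fusion protein alone without its partner RIN1-SBP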
GFP quench dose = GFP fluorescence inhibitors and quenchers, dose response, artefact control for Rin1-Abl interaction inhibitor project, biochemical. 230 tested, under 10 active. GFP fluorescence interference/quenching counterscreen. shares compounds with Rin1 Abl inh. IC50, µM; call rule not given here;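 further: ABL1-eGFP fusion protein alone without its RIN1 binding partner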
Each line names hits and unclear results; the compound was inactive in the other large screens (follow-up assays come after a bar, where shown). Most compounds without a hit are left out; they make up all but 0.99% or so of the library. Unless noted, no stated cut-off is given here; in the data, active means inhibition above about 6.5%; inactive means the rest.

Cc1ccc(C(=O)OCc2nnc(-c3ccccc3)o2)s1	none
CCCOc1ccc(/C=C/C(=O)N2CCN(C(=O)c3ccco3)CC2)cc1OC	Rin1 Abl inh 15 (no result: Arrestin-AP2 inh, DYRK1A inh, GSK3A inh, STK33 kinase inh, GSK3beta inhib) | Rin1-Abl confirm 17 | GFP quench inactive | GFP quench dose inactive
O=[N+]([O-])c1cc(Br)ccc1NS(=O)(=O)c1ccccc1	none (no result: GSK3A inh, STK33 kinase inh, GSK3beta inhib)
Cc1c(F)cccc1NS(=O)(=O)c1ccc2c(c1)n(C)c(=O)c(=O)n2C	none
CCCCCCCC[n+]1c(C)n(-c2ccccc2)c2ccc(NC(C)=O)cc21	Rin1 Abl inh 5.0 (no result: DYRK1A inh) | Rin1-Abl confirm 6.7 | GFP quench inactive
CCOC(=O)N1CCC(N2C(=O)c3ccccc3C2Nc2ccc(S(=O)(=O)N(CC)CC)cc2)CC1 (configuration not stated)	Rin1 Abl inh 10.6 | Rin1-Abl confirm 10.0 | GFP quench inactive
Clc1cccc(CN2CCN(c3ncccn3)CC2)c1Cl	none
COc1ccc(-c2cc(C(F)F)n3ncc(C(=O)N4CCc5ccccc54)c3n2)cc1	none (no result: Arrestin-AP2 inh)
O=C(/C=C/c1cccnc1)c1cccc(O)c1	Rin1 Abl inh 8.6 | Rin1-Abl confirm 10 | GFP quench inactive
CC(=NNC(=O)c1cc(C)nc2ccccc12)c1ccc(N2CCOCC2)cc1	none (no result: GSK3beta inhib)
CCC/C(=N\NC(=O)C1CC1)c1ccc(Br)cc1	none
C=CCn1c(C)nnc1SCC(=O)Nc1nc(C)c(C(=O)N(C)C)s1	Rin1 Abl inh 12.8 | Rin1-Abl confirm inactive | GFP quench inactive
CC(=O)Nc1cccc(C(=O)NNC(=O)c2ccc(NS(=O)(=O)c3cccs3)cc2)c1	none (no result: Arrestin-AP2 inh, DYRK1A inh, GSK3A inh, STK33 kinase inh, GSK3beta inhib)
C[C@H](CO)N1C[C@H](C)[C@@H](CN(C)Cc2ccc(-c3ccccc3)cc2)Oc2c(NC(=O)c3ccncc3)cccc2C1=O	Rin1 Abl inh 22 (no result: Arrestin-AP2 inh, GSK3beta inhib) | Rin1-Abl confirm 27 | GFP quench inactive
CCS(=O)(=O)N1CCC(C(=O)NCc2ccc(F)cc2)CC1	none
OCCN(CCO)c1ncnc2c1sc1nc(N3CCOCC3)c3c(c12)CCCC3	Rin1 Abl inh 10.8 | Rin1-Abl confirm 8.3 | GFP quench inactive
Cc1ccc(CN2CC(C(=O)Nc3nnc(SCc4c(Cl)cccc4Cl)s3)CC2=O)cc1 (configuration not stated)	none
CCCCn1c(NC(=O)c2ccc(F)cc2)c(C#N)c2nc3ccccc3nc21	none (no result: Arrestin-AP2 inh, DYRK1A inh, Rin1 Abl inh)
O=C(OCCCc1cc2ccccc2c(=O)o1)N1CCOCC1	none (no result: GSK3beta inhib)
COc1ccc(/C=N/NC(=O)Cn2c(Cc3ccc(OC)c(OC)c3)nc3ccccc32)cc1	Rin1 Abl inh 14 | Rin1-Abl confirm 19 | GFP quench inactive | GFP quench dose inactive
CCCCn1c(NC(=O)c2ccccc2)c(C#N)c2nc3ccccc3nc21	Rin1 Abl inh 12 (no result: GSK3A inh, STK33 kinase inh, GSK3beta inhib) | Rin1-Abl confirm inactive | GFP quench inactive
COc1cc2nc(Nc3cccc(F)c3)nc(N)c2cc1OC	Rin1 Abl inh 8.9 | Rin1-Abl confirm 13 | GFP quench inactive
CCOc1cc(/C=C2\C(=O)N(c3ccc(C(N)=O)cc3)N=C2C)ccc1OC(=O)c1cccs1	none (no result: GSK3A inh)
CCOC(=O)C1CCCN(C(=O)c2cn(C)c(=O)c3cc(OC)c(OC)cc23)C1 (configuration not stated)	Rin1 Abl inh 25 | Rin1-Abl confirm 32 | GFP quench inactive | GFP quench dose inactive
COc1ccc(NC(=O)CCC(=O)c2ccc(Cl)cc2)cn1	none (no result: GSK3beta inhib)
COc1nc(Nc2cccc(F)c2)nc(OC)n1	none
O=C1C=CC2=C3c4cc(O)c(O)cc4CC3(O)COC2=C1O (configuration not stated)	Rin1 Abl inh 67 (no result: GSK3A inh, STK33 kinase inh, GSK3beta inhib) | Rin1-Abl confirm 73 | GFP quench 45
COc1ccc(NC(=O)N(C)C[C@H]2Oc3ccc(NC(=O)Nc4ccc5c(c4)OCO5)cc3C(=O)N([C@H](C)CO)C[C@@H]2C)cc1	none (no result: DYRK1A inh, GSK3A inh, STK33 kinase inh, GSK3beta inhib)
CCC1CCCCN1C(=O)c1ccc(OC)c(OC2CCN(C(C)=O)CC2)c1 (configuration not stated)	none (no result: GSK3A inh, STK33 kinase inh)
Cc1noc(C)c1NC(=O)Nc1ccc2c(c1)C(=O)N([C@H](C)CO)C[C@H](C)[C@@H](CN(C)S(=O)(=O)c1ccccc1)O2	Rin1 Abl inh 9.2 (no result: GSK3beta inhib) | Rin1-Abl confirm inactive | GFP quench inactive
Cc1ccc(C2=NOC(C)(c3nnc(-c4ccncc4)o3)C2)cc1 (configuration not stated)	Rin1 Abl inh 15 | Rin1-Abl confirm inactive | GFP quench inactive
CCOc1ccc(S(=O)(=O)N2CCC(C(=O)OC(C)C(=O)NC3CCCCC3C)CC2)cc1 (configuration not stated)	none (no result: DYRK1A inh, GSK3beta inhib)
CCCNC(=O)c1cc(S(=O)(=O)N2CCCCC2)ccc1N1CCOCC1	none (no result: DYRK1A inh)
O=C(NCc1ccc(F)cc1)C1CCN(S(=O)(=O)N2CCOCC2)CC1	Rin1 Abl inh 8.4 | Rin1-Abl confirm inactive | GFP quench inactive
CCc1ccc(NC(=O)Cn2c(=O)oc3cc(S(=O)(=O)N4CCOCC4)ccc32)cc1	Rin1 Abl inh 8.1 | Rin1-Abl confirm inactive | GFP quench inactive
Cc1ccc2cc3cc(C(=O)NCCCN4CCCC4=O)oc3nc2c1	none (no result: DYRK1A inh)
CCC1C(=O)NCCN1C(=O)c1ccc(OC)c(OC2CCN(C(C)=O)CC2)c1 (configuration not stated)	Rin1 Abl inh 8.4 | Rin1-Abl confirm inactive | GFP quench inactive
